Assay results taken from ChEMBL document CHEMBL1143943, “Synthesis of naphtho[2,3-a]phenoxazinium chlorides: structure-activity relationships of these heterocycles and benzo[a]phenoxazinium chlorides as new antimicrobials” (2008).
Values after ≈ are worked out from the molar mass of the structure shown. Counter-ions that a name gives are not always drawn.

Test system: Saccharomyces cerevisiae
Test: Antifungal activity against Saccharomyces cerevisiae W303-1B after 48 hrs by broth microdilution assay
Format: functional
Procedure, shortened: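 NCCLS M27-A broth microdilution; S. cerevisiae W303-1B ([…], ade2, his3, leu2, trp1, ura3) at 0.5 · 10³ cells/mL initial density in RPMI 1640 with 0.165 M MOPS, pH 7.0, plus required amino acids; 30 °C. DMSO stocks diluted into medium. MIC read visually at 48 h as lowest concentration giving no detectable growth; triplicates, two independent experiments.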

Row | SMILES | MIC [µM]
1 | CC/N=c1/cc2oc3cc(NCCC(=O)NC(C)C(=O)OC)c4ccccc4c3nc-2cc1C (stereo unspecified) | 30 (≈ 13.8 µg/mL)
2 | CC/N=c1/cc2oc3cc(NCCCCl)c4cc5ccccc5cc4c3nc-2cc1C | 15 (≈ 6.45 µg/mL)
3 | C[N+](C)=c1ccc2nc3c(cc(NCCCO)c4ccccc43)oc-2c1 | 120
4 | CC/N=c1/cc2oc3cc(NCCC(=O)NC(C(=O)OC)C(C)C)c4ccccc4c3nc-2cc1C (stereo unspecified) | 30 (≈ 14.7 µg/mL)
5 | CC/N=c1/cc2oc3cc(NCCCC(=O)OCC)c4ccccc4c3nc-2cc1C | 7.5 (≈ 3.13 µg/mL)
6 | CC[N+](CC)=c1ccc2nc3c(cc(NCCC(=O)OC)c4ccccc43)oc-2c1 | 15
7 | CC/N=c1/cc2oc3cc(NCCCO)c4ccccc4c3nc-2cc1C | 60 (≈ 21.7 µg/mL)
8 | CC[N+](CC)=c1ccc2nc3c(cc(NCCCO)c4ccccc43)oc-2c1 | 120
9 | CC/N=c1/cc2oc3cc(NCCC(=O)OC)c4ccccc4c3nc-2cc1C | 15 (≈ 5.84 µg/mL)
10 | CC/N=c1/cc2oc3cc(NCCCC(=O)O)c4ccccc4c3nc-2cc1C | 120 (≈ 46.7 µg/mL)
11 | CC/N=c1/cc2oc3cc(NCCC(=O)OCC)c4ccccc4c3nc-2cc1C | 15 (≈ 6.05 µg/mL)
12 | COC(=O)CCNc1cc2oc3cc(=[N+](C)C)ccc-3nc2c2ccccc12 | > 120
13 | CC/N=c1/cc2oc3cc(NCCCCl)c4ccccc4c3nc-2cc1C | 3.75 (≈ 1.42 µg/mL)
14 | CCOC(=O)CCNc1cc2oc3cc(=[N+](C)C)ccc-3nc2c2ccccc12 | 15
15 | CC/N=c1/cc2oc3cc(N)c4ccccc4c3nc-2cc1C | 15 (≈ 4.55 µg/mL)
16 | CCCCCC/N=c1\ccc2nc3c(cc(Nc4ccccc4)c4ccccc43)oc-2c1 | > 120
17 | CC[N+](CC)=c1ccc2nc3c(cc(NCCC(=O)O)c4ccccc43)oc-2c1 | 120
18 | CC/N=c1/cc2oc3cc(NCCC(=O)NCC(=O)OC)c4ccccc4c3nc-2cc1C | 120 (≈ 53.6 µg/mL)
19 | CC/N=c1/cc2oc3cc(NCCC(=O)NC(Cc4ccccc4)C(=O)OC)c4ccccc4c3nc-2cc1C (stereo unspecified) | 15 (≈ 8.05 µg/mL)
20 | CC/N=c1/cc2oc3cc(NCCCN)c4cc5ccccc5cc4c3nc-2cc1C | 60 (≈ 24.6 µg/mL)

Row | SMILES | MIC [µM]
21 | C[N+](C)=c1ccc2nc3c(cc(NCCC(=O)O)c4ccccc43)oc-2c1 | > 120
22 | C[N+](C)=c1ccc2nc3c(cc(N)c4ccccc43)oc-2c1 | > 120
23 | CC/N=c1/cc2oc3cc(N)c4cc5ccccc5cc4c3nc-2cc1C | 30 (≈ 10.6 µg/mL)
24 | CC/N=c1/cc2oc3cc(NCCN)c4ccccc4c3nc-2cc1C | 120 (≈ 41.6 µg/mL)
25 | CC/N=c1/cc2oc3cc(NCCCC(=O)NC(C(=O)OC)C(C)C)c4ccccc4c3nc-2cc1C (stereo unspecified) | 60 (≈ 30.2 µg/mL)
26 | CC/N=c1/cc2oc3cc(NCCNC(=O)C(NC(=O)OC(C)(C)C)C(C)C)c4ccccc4c3nc-2cc1C (stereo unspecified) | 15 (≈ 8.19 µg/mL)
27 | CC/N=c1/cc2oc3cc(NCCOC(=O)C(NC(=O)OC(C)(C)C)C(C)C)c4ccccc4c3nc-2cc1C (stereo unspecified) | 15 (≈ 8.2 µg/mL)
28 | CC/N=c1/cc2oc3cc(Nc4ccccc4)c4ccccc4c3nc-2cc1C | > 120
29 | CC/N=c1/cc2oc3cc(NCCCO)c4cc5ccccc5cc4c3nc-2cc1C | 15 (≈ 6.17 µg/mL)
30 | CC/N=c1/cc2oc3cc(NCCCC(=O)OCC)c4cc5ccccc5cc4c3nc-2cc1C | 15 (≈ 7.01 µg/mL)
31 | CC/N=c1/cc2oc3cc(NCCO)c4ccccc4c3nc-2cc1C | 30 (≈ 10.4 µg/mL)
32 | CC/N=c1/cc2oc3cc(NCCCN)c4ccccc4c3nc-2cc1C | 30 (≈ 10.8 µg/mL)
33 | CC/N=c1/cc2oc3cc(NCCCOC(=O)C(NC(=O)OC(C)(C)C)C(C)C)c4ccccc4c3nc-2cc1C (stereo unspecified) | > 120
34 | CC/N=c1/cc2oc3cc(NCCC(=O)NC(CCC(=O)OC)C(=O)OC)c4ccccc4c3nc-2cc1C (stereo unspecified) | 120 (≈ 63.9 µg/mL)
35 | CC/N=c1/cc2oc3cc(NCCC(=O)O)c4ccccc4c3nc-2cc1C | 15 (≈ 5.63 µg/mL)
36 | CC/N=c1/cc2oc3cc(NC(=O)C(NC(=O)OC(C)(C)C)C(C)C)c4ccccc4c3nc-2cc1C (stereo unspecified) | 60 (≈ 30.2 µg/mL)
37 | C[N+](C)=c1ccc2nc3c(cc(Nc4ccccc4)c4ccccc43)oc-2c1 | > 120
38 | CCCNc1cc2oc3c/c(=N/CC)c(C)cc-3nc2c2cc3ccccc3cc12 | 15 (≈ 5.93 µg/mL)
39 | CC/N=c1/cc2oc3cc(NCCC(=O)NCCCCC(NC(C)=O)C(=O)OC)c4ccccc4c3nc-2cc1C (stereo unspecified) | 120 (≈ 67.2 µg/mL)
40 | CC[N+](CC)=c1ccc2nc3c(cc(N)c4ccccc43)oc-2c1 [NILE BLUE HYDROCHLORIDE] | 60

Test system: Saccharomyces cerevisiae
Test: Antifungal activity against Saccharomyces cerevisiae W303-1B at 0.5*10^4 initial cell density after 48 hrs by broth microdilution assay
Format: functional
Procedure, shortened: (§1)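 Same yeast microdilution protocol (W303-1B, RPMI 1640/0.165 M MOPS pH 7.0 with required amino acids, 30 °C, DMSO stocks diluted into medium), but initial inoculum raised in 10-fold steps within 0.5 · 10³–0.5 · 10⁶ cells/mL. MIC taken visually after 48 h as lowest concentration with no detectable growth; triplicates, two independent experiments.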

Row | SMILES | MIC [µM]
41 | CC/N=c1/cc2oc3cc(NCCCC(=O)OCC)c4ccccc4c3nc-2cc1C | 7.5 (≈ 3.13 µg/mL)
42 | CC/N=c1/cc2oc3cc(NCCCCl)c4ccccc4c3nc-2cc1C | 7.5 (≈ 2.85 µg/mL)

Test system: Saccharomyces cerevisiae
Test: Antifungal activity against Saccharomyces cerevisiae W303-1B at 0.5*10^5 initial cell density after 48 hrs by broth microdilution assay
Format: functional
Procedure, shortened: as §1

Row | SMILES | MIC [µM]
43 | CC/N=c1/cc2oc3cc(NCCCC(=O)OCC)c4ccccc4c3nc-2cc1C | 7.5 (≈ 3.13 µg/mL)
44 | CC/N=c1/cc2oc3cc(NCCCCl)c4ccccc4c3nc-2cc1C | 7.5 (≈ 2.85 µg/mL)

Test system: Saccharomyces cerevisiae
Test: Antifungal activity against Saccharomyces cerevisiae W303-1B at 0.5*10^6 initial cell density after 48 hrs by broth microdilution assay
Format: functional
Procedure, shortened: as §1

Row | SMILES | MIC [µM]
45 | CC/N=c1/cc2oc3cc(NCCCC(=O)OCC)c4ccccc4c3nc-2cc1C | 30 (≈ 12.5 µg/mL)
46 | CC/N=c1/cc2oc3cc(NCCCCl)c4ccccc4c3nc-2cc1C | 15 (≈ 5.7 µg/mL)
